Article PMC3590845 (Bioorganic & medicinal chemistry, 2012)

Legend:
[1] = GSH-activated NO release by chemiluminescence; format: physicochemical; conditions: 4 mM GSH; for NO release on reaction with GSH (in words): chemiluminescence assay; for NO yield (mol)/mol of compound mean (SE): pH 7.4 phosphate buffer, 37 °C
Procedure, shortened: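 Pre-warmed (37 °C) pH 7.4 phosphate buffer with 4 mM GSH was sparged with inert gas until the detector response was steady. Test compound was then injected to start the reaction, and NO release was followed over time. The integrated release curve gave mol NO released per mol compound.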

H1703 cells [2] = test: In vitro metabolism in cells followed by LC/MS; format: in vitro ADME, human; conditions: compound 12 at 5 μM for 5, 30 and 60 min
Procedure, shortened: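 H1703 cells were plated in flasks, incubated overnight at 37 °C, then exposed to test compound. At each time point, cells were scraped into 10 mM HCl and lysed by freeze–thaw, then 5-sulfosalicylic acid was added. After spinning at 8000×g for 10 min, supernatants were run on C18 LC/MS (APCI positive ions, water/acetonitrile/0.1% formic acid gradient). Parent and arylated-GSH ions were tracked as extracted ion chromatograms.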

[3] = system: H1703 cells xenografted in athymic mice; test: H1703 xenograft in athymic mice; format: in vivo; conditions: 20 μmol/kg ip, five times a week for four weeks
Procedure, shortened: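 H1703 cells (5 × 10^6) were injected s.c. into one flank of 7-week-old female athymic NCr-nu/nu mice. Dosing started once tumors reached 2 × 2 × 2 mm3, typically after four weeks. Test compound was given as Pluronic P123 micelles, and controls received vehicle (2.25% Pluronic P123 in PBS) ip. Body weights were recorded three times weekly.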

H1703 cells [4] = test: Western blot of stress signaling and apoptosis; format: cell-based, human; conditions: 1 μM
Procedure, shortened: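 After treatment of H1703 cells, lysates were immunoblotted for caspase 3, caspase 7, PARP, phospho-SAPK/JNK, phospho-c-jun and ATF3. PARP was scored as the full-length band versus the 89-kDa cleaved fragment.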

SMILES | NO release on reaction with GSH (in words) [1] | NO yield (mol)/mol of compound mean (SE) [1] | Decomposition / metabolic turnover in cells (H1703 cells [2]) | Body weights [3] | ATF3 level (H1703 cells [4]) | Apoptosis (cleavage of PARP and caspases 3 and 7) (H1703 cells [4]) | SAPK/JNK stress signaling pathway (H1703 cells [4]; phosphorylation of SAPK/JNK and c-jun after 4 h)
CCOC(=O)N1CCCN(/[N+]([O-])=N/Oc2ccc(C#N)cc2[N+](=O)[O-])CC1 [Compound 16] | essentially quantitative amounts of NO | 1.96 (0.04) mol/mol of compound | – | – | – | – | –
CCOC(=O)N1CCCN(/[N+]([O-])=N/Oc2ccc([N+](=O)[O-])cc2C#N)CC1 [Compound 15] | essentially quantitative amounts of NO | 2.01 (0.03) mol/mol of compound | – | – | – | – | –
CCOC(=O)N1CCN(/[N+]([O-])=N/Oc2ccc([N+](=O)[O-])cc2[N+](=O)[O-])CC1 [JS-K, reference compound] | – | 1.96 (0.03) mol/mol of compound | near complete metabolic turnover of JS-K in as few as ten minutes | – | – | – | –
CCOC(=O)N1CCCN(/[N+]([O-])=N/Oc2ccc([N+](=O)[O-])cc2[N+](=O)[O-])CC1 [Compound 2, reference compound] | – | 2.00 (0.04) mol/mol of compound | – | – | – | – | –
CCOC(=O)N1CCN(/[N+]([O-])=N/Oc2ccc(C#N)cc2[N+](=O)[O-])CC1 [Compound 13] | essentially quantitative amounts of NO | 2.02 (0.06) mol/mol of compound | – | – | – | – | –
CCOC(=O)N1CCN(/[N+]([O-])=N/Oc2ccc([N+](=O)[O-])cc2C#N)CC1 [Compound 12] | essentially quantitative amounts of NO | 2.04 (0.01) mol/mol of compound | over 1 h | did not affect body weights | upregulated | activated within 4 h | activated
